How the values were obtained:
[1] = Inhibition of mTORC1 (unknown origin)-mediated 4EBP1 phosphorylation after 120 mins by ELISA; design: species or system Homo sapiens
[2] = biological target: Phosphatidylinositol 4,5-bisphosphate 3-kinase catalytic subunit alpha isoform (Homo sapiens, UniProt P42336); experiment: Inhibition of PI3Kalpha (unknown origin) using PIP2 as substrate after 2 hrs by luminescence assay
[3] = Plasma concentration in mouse at 100 mg/kg, po after 4 hrs; type: ADME, organism-based; design: dose 100 mg/kg, route oral
[4] = Plasma concentration in mouse at 100 mg/kg, po after 1 hr; type: ADME, organism-based; design: dose 100 mg/kg, route oral
[5] = Metabolic stability in mouse liver microsomes after 30 mins; type: ADME, Microsome; conditions: read-out: Stability
[6] = Inhibition of mTORC1-mediated phosphorylation of S6 at serine 240/244 in human PC3 cells after 3 hrs by ELISA; type: cell-based; conditions: PC-3, 3 h
Cytochrome P450 3A4 = Cytochrome P450 3A4 (Homo sapiens, UniProt P08684); experiment: Inhibition of CYP3A4 (unknown origin); type: ADME
Sequence of Cytochrome P450 3A4 (P08684 whole entry): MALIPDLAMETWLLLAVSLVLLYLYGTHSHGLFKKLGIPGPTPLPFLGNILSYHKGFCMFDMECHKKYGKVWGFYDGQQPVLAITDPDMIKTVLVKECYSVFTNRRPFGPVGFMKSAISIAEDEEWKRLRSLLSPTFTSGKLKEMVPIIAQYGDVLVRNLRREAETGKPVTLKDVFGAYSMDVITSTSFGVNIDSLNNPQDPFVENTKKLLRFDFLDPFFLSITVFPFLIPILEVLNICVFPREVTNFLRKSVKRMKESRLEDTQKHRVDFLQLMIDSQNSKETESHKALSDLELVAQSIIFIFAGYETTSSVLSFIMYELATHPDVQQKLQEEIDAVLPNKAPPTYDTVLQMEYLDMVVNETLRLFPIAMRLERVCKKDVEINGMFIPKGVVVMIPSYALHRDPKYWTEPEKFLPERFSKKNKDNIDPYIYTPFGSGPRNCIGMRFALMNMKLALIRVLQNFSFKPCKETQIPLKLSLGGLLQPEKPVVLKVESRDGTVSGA

Cytochrome P450 2C9 = Cytochrome P450 2C9 (Homo sapiens, UniProt P11712); experiment: Inhibition of CYP2C9 (unknown origin); type: ADME
Sequence of Cytochrome P450 2C9 (P11712 whole entry): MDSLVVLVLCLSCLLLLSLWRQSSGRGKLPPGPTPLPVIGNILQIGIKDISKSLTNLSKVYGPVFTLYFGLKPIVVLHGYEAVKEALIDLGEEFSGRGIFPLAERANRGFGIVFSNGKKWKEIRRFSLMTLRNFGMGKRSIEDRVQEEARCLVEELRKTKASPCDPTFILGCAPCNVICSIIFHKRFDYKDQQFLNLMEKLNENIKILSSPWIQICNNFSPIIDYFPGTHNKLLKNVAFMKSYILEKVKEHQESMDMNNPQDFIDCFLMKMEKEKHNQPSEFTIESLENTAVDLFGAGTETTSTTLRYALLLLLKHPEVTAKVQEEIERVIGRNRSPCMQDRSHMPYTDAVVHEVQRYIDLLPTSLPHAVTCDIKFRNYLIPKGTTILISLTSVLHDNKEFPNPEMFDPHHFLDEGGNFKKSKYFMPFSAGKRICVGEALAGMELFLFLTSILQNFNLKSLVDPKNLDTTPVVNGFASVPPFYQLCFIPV

[7] = Inhibition of mTORC2-mediated phosphorylation of AKT at serine 473 in human PC3 cells after 2 hrs and 50 mins by ELISA; type: cell-based; conditions: PC-3
How it was run: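 Compound in 0.3% DMSO was added for 2 h 50 min, followed by 10 min stimulation with 20 ng/mL EGF. After formaldehyde fixation, pAKT (S473) and total AKT were detected by chemiluminescent cell ELISA. IC50 came from pAKT normalized to total AKT, relative to DMSO control. Mean, n ≥ 2.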

Cytochrome P450 2C8 = biological target: T1, Cytochrome P450 2C8 (Homo sapiens, UniProt P10632); experiment: Inhibition of CYP2C8 (unknown origin); type: ADME
T1 sequence (P10632 whole entry): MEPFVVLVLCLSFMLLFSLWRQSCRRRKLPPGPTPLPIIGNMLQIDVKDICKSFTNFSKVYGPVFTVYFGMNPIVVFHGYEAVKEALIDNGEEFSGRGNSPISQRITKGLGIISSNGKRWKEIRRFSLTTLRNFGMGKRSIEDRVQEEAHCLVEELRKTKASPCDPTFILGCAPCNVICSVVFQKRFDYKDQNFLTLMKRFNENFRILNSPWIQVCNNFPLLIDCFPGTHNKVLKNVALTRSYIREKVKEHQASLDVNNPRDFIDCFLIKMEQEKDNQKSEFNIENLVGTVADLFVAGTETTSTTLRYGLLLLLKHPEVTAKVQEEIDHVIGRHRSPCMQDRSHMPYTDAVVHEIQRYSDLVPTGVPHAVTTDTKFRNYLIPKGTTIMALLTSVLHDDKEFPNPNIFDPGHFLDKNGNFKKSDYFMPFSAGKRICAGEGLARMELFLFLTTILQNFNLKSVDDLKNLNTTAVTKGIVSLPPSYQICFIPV

Cytochrome P450 2D6 = Cytochrome P450 2D6 (Homo sapiens, UniProt P10635); experiment: Inhibition of CYP2D6 (unknown origin); type: ADME
Sequence of Cytochrome P450 2D6 (P10635 whole entry): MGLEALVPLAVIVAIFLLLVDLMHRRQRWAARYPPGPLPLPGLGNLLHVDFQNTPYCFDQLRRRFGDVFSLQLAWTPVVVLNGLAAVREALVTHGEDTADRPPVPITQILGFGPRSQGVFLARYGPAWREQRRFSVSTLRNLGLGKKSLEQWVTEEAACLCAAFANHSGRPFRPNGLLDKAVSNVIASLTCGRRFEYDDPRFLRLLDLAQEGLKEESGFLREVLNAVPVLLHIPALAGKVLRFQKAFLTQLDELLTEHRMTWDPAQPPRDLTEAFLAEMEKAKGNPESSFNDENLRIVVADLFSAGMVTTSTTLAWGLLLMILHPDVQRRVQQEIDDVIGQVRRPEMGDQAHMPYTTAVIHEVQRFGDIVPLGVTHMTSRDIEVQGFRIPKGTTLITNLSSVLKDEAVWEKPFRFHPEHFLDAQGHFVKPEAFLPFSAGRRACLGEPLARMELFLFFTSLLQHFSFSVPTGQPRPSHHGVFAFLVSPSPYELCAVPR

[8] = Apparent permeability across MDCK cells; type: ADME, cell-based, Canis lupus familiaris; conditions: dog
[9] = Kinetic solubility of the compound; type: physicochemical; conditions: read-out: Kinetic_solubility

Sequence of Phosphatidylinositol 4,5-bisphosphate 3-kinase catalytic subunit alpha isoform (P42336 whole entry, canonical isoform): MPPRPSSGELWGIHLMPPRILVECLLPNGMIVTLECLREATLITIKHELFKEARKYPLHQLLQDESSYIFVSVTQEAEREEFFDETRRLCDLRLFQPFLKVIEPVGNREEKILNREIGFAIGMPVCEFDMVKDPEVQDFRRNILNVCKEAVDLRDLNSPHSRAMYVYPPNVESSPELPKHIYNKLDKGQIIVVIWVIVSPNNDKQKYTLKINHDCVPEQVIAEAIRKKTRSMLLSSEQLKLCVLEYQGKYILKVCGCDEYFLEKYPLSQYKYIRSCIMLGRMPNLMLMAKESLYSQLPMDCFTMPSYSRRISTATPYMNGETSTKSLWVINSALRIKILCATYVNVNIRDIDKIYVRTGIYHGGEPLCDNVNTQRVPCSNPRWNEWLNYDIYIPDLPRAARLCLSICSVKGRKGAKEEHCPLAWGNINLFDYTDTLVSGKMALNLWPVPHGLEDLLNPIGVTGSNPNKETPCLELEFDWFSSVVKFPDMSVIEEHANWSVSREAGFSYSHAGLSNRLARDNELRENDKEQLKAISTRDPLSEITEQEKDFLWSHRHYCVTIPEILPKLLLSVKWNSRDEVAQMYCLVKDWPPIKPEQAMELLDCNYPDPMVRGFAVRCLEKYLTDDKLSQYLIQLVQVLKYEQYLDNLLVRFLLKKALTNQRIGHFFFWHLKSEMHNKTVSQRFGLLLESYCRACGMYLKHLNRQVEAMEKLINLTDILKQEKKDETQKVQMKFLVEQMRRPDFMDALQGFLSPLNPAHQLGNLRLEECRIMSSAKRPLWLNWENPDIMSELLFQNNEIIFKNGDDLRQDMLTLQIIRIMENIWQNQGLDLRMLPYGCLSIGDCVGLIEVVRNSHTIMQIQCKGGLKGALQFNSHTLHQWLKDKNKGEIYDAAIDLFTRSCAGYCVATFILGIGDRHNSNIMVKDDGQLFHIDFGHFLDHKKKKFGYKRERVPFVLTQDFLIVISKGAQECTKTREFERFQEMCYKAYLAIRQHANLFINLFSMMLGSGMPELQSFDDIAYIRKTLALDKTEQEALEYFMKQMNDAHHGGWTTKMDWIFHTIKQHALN

Structure (SMILES) | IC50 [1] | IC50 [2] | concentration at 4 h [3] | concentration at 1 h [4] | remaining at 0.5 h [5] | IC50 [6] | INH (Cytochrome P450 3A4) | INH (Cytochrome P450 2C9) | IC50 [7] | INH (Cytochrome P450 2C8) | INH (Cytochrome P450 2D6) | Papp [8] | solubility kinetic [9]
CC(=O)c1ccc(C(=O)N2CCOc3ccc(-c4ccc5cnn(C)c5c4)cc3C2)cc1 | 0.342 µM | 2.45 µM | – | – | – | – | – | – | – | – | – | – | –
Cc1nc2ccc(-c3ccc4c(c3)CN(C(=O)c3ccc(C(=O)C(F)(F)F)cc3)CCO4)cc2[nH]1 | 0.0005 µM | 0.089 µM | 0.2 µM | 1 µM | 50% | 0.239 µM | – | – | – | – | – | – | –
CC(=O)Nc1cccc(-c2ccc3c(c2)CN(C(=O)c2ccc(C(=O)C(F)(F)F)cc2)CCO3)c1 | 0.115 µM | 0.238 µM | – | – | – | – | – | – | – | – | – | – | –
CS(=O)(=O)c1ccc(C(=O)N2CCOc3ccc(-c4ccc5nc[nH]c5c4)cc3C2)c(Br)c1 | 0.0052 µM | 0.693 µM | – | – | 45% | 0.343 µM | 3 µM | 4.2 µM | 0.453 µM | 3.4 µM | 9.2 µM | – | –
CCCc1cc(S(C)(=O)=O)ccc1C(=O)N1CCOc2ccc(-c3ccc4nc[nH]c4c3)cc2C1 | 0.028 µM | > 3 µM | – | – | 87% | 1.18 µM | – | – | 3.3 µM | – | – | – | –
c1ccc2ncc(-c3ccc4c(c3)CNCCO4)cc2c1 | > 10 µM | > 10 µM | – | – | – | – | – | – | – | – | – | – | –
CS(=O)(=O)c1ccc(C(=O)N2CCOc3ccc(-c4ccc5nc[nH]c5c4)cc3C2)cc1 | 0.0044 µM | 0.67 µM | 1 µM | 7.8 µM | 82% | 0.342 µM | 3.8 µM | 3 µM | 0.805 µM | > 20 µM | 8.1 µM | – | –
O=C(c1ccc(C(=O)C(F)(F)F)cc1)N1CCOc2ccc(-c3ccc4ccccc4c3)cc2C1 | 0.0737 µM | 1.46 µM | – | – | – | – | – | – | – | – | – | – | –
CCc1c(C(=O)N2CCOc3ccc(-c4ccc5nc[nH]c5c4)cc3C2)ccc(S(C)(=O)=O)c1F | 0.0029 µM | > 3 µM | – | – | 59% | 0.152 µM | 2.6 µM | 2.2 µM | 0.277 µM | 3.1 µM | 11.5 µM | – | –
O=C(c1ccc(C(=O)C(F)(F)F)cc1)N1CCOc2ccc(-c3ccc4nc[nH]c4c3)cc2C1 | 0.0023 µM | 0.089 µM | 0.4 µM | 1.5 µM | 49% | 0.151 µM | 2.3 µM | 0.8 µM | – | 6.2 µM | 4 µM | 9.8 nm/s | < 1 µM
CCc1cc(S(C)(=O)=O)ccc1C(=O)N1CCOc2ccc(-c3ccc4nc[nH]c4c3)cc2C1 | 0.0052 µM | > 3 µM | – | – | 50% | 0.233 µM | 2 µM | 5.4 µM | 0.689 µM | 5.6 µM | > 20 µM | – | –
CCNc1cc(S(C)(=O)=O)ccc1C(=O)N1CCOc2ccc(-c3ccc4nc[nH]c4c3)cc2C1 | 0.204 µM | > 3 µM | – | – | – | – | – | – | – | – | – | – | –
CS(=O)(=O)c1ccc(C(=O)N2CCOc3ccc(-c4ccc5nc[nH]c5c4)cc3C2)c(Cl)c1 | 0.0232 µM | 0.705 µM | – | – | 58% | 0.337 µM | 3.5 µM | 9 µM | 1.06 µM | 5.4 µM | 9.2 µM | – | –
O=C(c1ccc(C(=O)C(F)(F)F)cc1)N1CCOc2ccccc2C1 | > 10 µM | > 10 µM | – | – | – | – | – | – | – | – | – | – | –
Cc1cc(C(=O)N2CCOc3ccc(-c4ccc5nc[nH]c5c4)cc3C2)ccc1S(C)(=O)=O | 0.0066 µM | 0.459 µM | – | – | 68% | 0.591 µM | – | – | 1.22 µM | – | – | – | –

— ChEMBL document CHEMBL2331117 (J Med Chem, 2013)
